Here are results for six compounds from ChEMBL document CHEMBL1155958, “Inhibition of oxidative metabolism of tocopherols with omega-N-heterocyclic derivatives of vitamin E” (Bioorg Med Chem, 2008).

Calls of active or inactive are those of the source. No cut-off for these calls is given here.

The subject of data set [1] is Mus musculus. The data set is described as follows: Enrichment in delta-tocopherol in FVB/N mouse liver assessed as doubling in delta-tocopherol/alpha-tocopherol ratio at 500 mg/kg in delta-tocopherol rich diet for 10 days. In kind it is functional, organism-based. More on the design: dose 500 mg/kg.
Data set [2] has as its target T1, Cytochrome P450 3A4 (Homo sapiens, UniProt P08684). Nature of the data set: Inhibition of human recombinant CYP3A4 expressed in insect cell microsome assessed as testosterone-6-hydroxylase activity at 4 uM after 60 mins. In kind it is ADME, microsomes. As to conditions: recombinant enzyme, 1 h. An outline of the steps: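 Insect-cell microsomes expressing only recombinant human CYP3A4 (20 pmol P450) incubated 60 min with 200 µM testosterone, 1 mM NADPH and 0.25% BSA in […], pH 7.4, with or without inhibitor. Reaction stopped with cold ethanol and extracted with hexane/MTBE (7:1). 6-OH-testosterone expressed as nmol per nmol membrane cholesterol.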

Data set [3] has as its target T2, Cytochrome P450 4F2 (Homo sapiens, UniProt P78329).
T2 sequence (P78329 whole entry): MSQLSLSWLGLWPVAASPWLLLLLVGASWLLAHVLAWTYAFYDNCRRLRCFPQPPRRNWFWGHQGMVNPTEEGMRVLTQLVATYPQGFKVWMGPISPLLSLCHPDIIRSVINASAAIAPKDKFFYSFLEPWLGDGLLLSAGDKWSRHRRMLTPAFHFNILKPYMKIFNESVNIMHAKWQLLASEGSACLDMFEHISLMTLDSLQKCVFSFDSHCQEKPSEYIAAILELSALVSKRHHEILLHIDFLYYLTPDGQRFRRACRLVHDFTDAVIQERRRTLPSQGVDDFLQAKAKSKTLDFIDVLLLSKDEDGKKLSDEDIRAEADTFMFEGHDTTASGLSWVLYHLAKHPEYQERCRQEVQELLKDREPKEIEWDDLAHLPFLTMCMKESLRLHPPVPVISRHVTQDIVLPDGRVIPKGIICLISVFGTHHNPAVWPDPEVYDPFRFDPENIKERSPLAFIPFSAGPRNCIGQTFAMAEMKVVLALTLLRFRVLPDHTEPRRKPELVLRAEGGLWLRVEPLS
The data set is described as follows: Inhibition of CYP4F2-mediated gamma-tocopherol metabolism in human HepG2/C3A cells preincubated for 4 hrs and continued for 48 hrs. It is filed as cell-based. To be noted: for Activity: human, hepg2/c3a, 48 h. The gist of the method: (§1)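 Confluent HepG2/C3A monolayers pre-incubated 4 hr with inhibitor (ethanol stock) or ethanol vehicle. Medium then replaced with fresh medium containing γ-tocopherol, 25 µM final, plus inhibitor again. After 48 hr, medium analysed by GC-MS for 3'- and 5'-carboxychromanols, with d9-α-CEHC internal standard. Results given as percent inhibition, means and standard deviation.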

The subject of data set [4] is Mus musculus. Nature of the data set: Enrichment in delta-tocopherol in FVB/N mouse bile assessed as tripling in delta-tocopherol/alpha-tocopherol ratio at 500 mg/kg in delta-tocopherol rich diet for 10 days. It is filed as functional, organism-based. More on the design: dose 500 mg/kg.
The target of data set [5] is T1, Cytochrome P450 3A4. Nature of the data set: Inhibition of CYP3A4 in human HepG2/C3A cells assessed as testosterone-6-hydroxylase activity. It is filed as ADME, cell-based. An outline of the steps:
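Confluent HepG2/C3A cultures pre-incubated 4 hr with inhibitor or ethanol control, then given 50 µM testosterone. After 48 hr, medium extracted with ethyl acetate and 6-hydroxytestosterone measured as its trimethylsilyl ether by GC-MS. Percent inhibition reported as means and standard deviation.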

In data set [6] the target is T2, Cytochrome P450 4F2. Nature of the data set: Inhibition of CYP4F2-mediated gamma-tocopherol metabolism in human HepG2/C3A cells at 1 uM preincubated for 6 hrs and continued for 24 hrs. In kind it is cell-based. The gist of the method:
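Confluent HepG2/C3A monolayers exposed to 1 µM inhibitor for 6 hr. Then incubated 24 hr in medium with 25 µM γ-tocopherol, inhibitor not replaced. Medium carboxychromanol metabolites measured by GC-MS against d9-α-CEHC internal standard.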

The target in data set [7] is T3, CYP4F2 (Homo sapiens, UniProt P78329).
T3 sequence (P78329 whole entry): T2 sequence (P78329 whole entry)
Nature of the data set: Inhibition of CYP4F2-mediated gamma-tocopherol metabolism in human HepG2/C3A cells at 1.0 uM preincubated for 4 hrs and continued for 48 hrs. It is filed as cell-based. As to conditions: probe gamma-tocopherol. An outline of the steps: as §1

The target of data set [8] is T3, CYP4F2. Nature of the data set: Inhibition of CYP4F2-mediated gamma-tocopherol metabolism in human HepG2/C3A cells at 20 nM preincubated for 4 hrs and continued for 48 hrs. It is filed as cell-based. To be noted: probe gamma-tocopherol. An outline of the steps: as §1

T1 sequence (P08684 whole entry): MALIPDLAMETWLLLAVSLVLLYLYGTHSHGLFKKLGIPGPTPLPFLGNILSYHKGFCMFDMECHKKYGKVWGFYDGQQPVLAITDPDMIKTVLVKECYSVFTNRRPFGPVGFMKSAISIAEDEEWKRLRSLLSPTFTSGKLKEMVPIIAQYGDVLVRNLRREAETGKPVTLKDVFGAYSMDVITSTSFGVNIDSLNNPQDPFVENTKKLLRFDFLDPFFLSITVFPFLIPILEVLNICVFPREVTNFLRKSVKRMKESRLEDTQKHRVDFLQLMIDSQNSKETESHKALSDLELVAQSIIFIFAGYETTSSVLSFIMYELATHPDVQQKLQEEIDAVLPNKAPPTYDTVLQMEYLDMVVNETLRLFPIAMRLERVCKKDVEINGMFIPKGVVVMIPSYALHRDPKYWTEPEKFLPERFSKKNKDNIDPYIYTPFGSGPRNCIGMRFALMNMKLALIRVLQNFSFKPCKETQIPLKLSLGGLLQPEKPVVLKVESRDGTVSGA

As to `Cc1c(C)c2c(c(C)c1O)CC[C@@](C)(CCCCCCCCCn1ccnc1)O2`, the result in the data set with Mus musculus [1] and in the data set on Mus musculus [4] was Active. Also, at Cytochrome P450 3A4 [2], the “inhibition (INH)” value came out at 90%. Further, the IC50 on Cytochrome P450 4F2 [3] (read-out: ED50 (the source's name)) was 1 nM. In addition, the outcome on Cytochrome P450 3A4 [5] and on Cytochrome P450 4F2 [6] was Active.

Consider `Cc1c(C)c2c(c(C)c1O)CC[C@@](C)(CCCCCCCCCn1nnc3ccccc31)O2`, for which the Activity result on Cytochrome P450 4F2 [3] is “Not Active”.

The inhibition is how much of the control response was suppressed. Read a low inhibition as little suppression. `Cc1c(C)c2c(c(C)c1O)CC[C@@](C)(CCCCCCCCCn1ccnn1)O2` had an inhibition at 48 h, 1 µM against CYP4F2 [7] of 36%. At Cytochrome P450 3A4 [5], the result was Active.

With `Cc1c(C)c2c(c(C)c1O)CC[C@@](C)(CCCCCCCCCn1nc3ccccc3n1)O2`, on Cytochrome P450 4F2 [3], the Activity entry is “Not Active”.

On to `Cc1c(C)c2c(c(C)c1O)CC[C@@](C)(CCCCCCCCCn1cncn1)O2`, for which the inhibition at 48 h, 0.02 µM at CYP4F2 [8] worked out at 42%. Also, the outcome on Cytochrome P450 3A4 [5] was Active.

For the compound `Cc1c(C)c2c(c(C)c1O)CC[C@@](C)(CCCCCCCCCn1cnc3ccccc31)O2`, at Cytochrome P450 4F2 [3], the Activity result was “Not Active”.
